Assay results collected from several papers.
CNR1: Cannabinoid receptor 1 (CNR1, Homo sapiens, UniProt P21554)
Oprm1: Mu-type opioid receptor (Oprm1, Mus musculus, UniProt P42866)
HTR2A: 5-hydroxytryptamine receptor 2A (HTR2A, Homo sapiens, UniProt P28223)

| SMILES | target | test | setting | measurement | result |
| --- | --- | --- | --- | --- | --- |
| CCCCC/C=C\[C@H](C)/C=C\C/C=C\Cc1ccccc1CCCC(=O)N[C@H](C)CO | CNR1 | β-arrestin recruitment, agonist |  | EC50 | 1960 nM |
| Cc1oc(-c2ccccc2)nc1CCOc1cccc2c1ccn2CCC(=O)O | Fatty acid-binding protein, intestinal (Homo sapiens, UniProt P12104, T55A) | ligand displacement, fluorescence |  | Kd | 31900 nM |
| CC(C)[C@@H](CN1CCc2ccccc2C1)NC(=O)c1cccc(-c2cccc(O)c2)c1 | Oprm1 | ligand displacement, radioligand |  | Ki | 1210 nM |
| COc1cc2c3c(c1OC)-c1c(OC)ccc(Cl)c1CC3N(C)CC2 (racemic) | HTR2A | cell-free assay, radioligand |  | Ki | 893 nM |
| CC(C)(NC(=O)c1nn(CC2CCCC2)c2ccccc12)c1cccc(C(N)=O)c1 | CNR1 | ligand displacement, radioligand | cell membranes | Ki | 130 nM |
| Cc1c(CC(=O)N[C@@H](CN2CCc3ccccc3C2)C(C)C)cccc1[N+](=O)[O-] | Oprm1 | ligand displacement, radioligand |  | Ki | 150 nM |
| COc1cc2c(cc1OC)CN(CCc1ccc(NC(=O)c3cccc4c(=O)c5cccc(OC)c5[nH]c34)cc1)CC2 | Histamine H4 receptor (HRH4, Homo sapiens, UniProt Q9H3N8) | cell-free assay |  | Ki | > 10000 nM |
| O=C(O)C(F)(F)OC(F)(F)C(F)(F)OC(F)(F)C(F)(F)OC(F)(F)C(F)(F)C(F)(F)C(F)(F)F | Fatty acid-binding protein, brain (Homo sapiens, UniProt O15540) | ligand displacement, fluorescence |  | Kd | 20 nM |
| CCCCC/C=C\C/C=C\C/C=C\Cc1ccccc1CCCC(=O)N[C@H](C)CO | CNR1 | cAMP, agonist |  | EC50 | 315 nM |
| CC[C@H](C)[C@@H](C(=O)N1CCC[C@H]1c1nccs1)N(C)C(=O)[C@H](CC(C)C)N(C)C(=O)[C@H](Cc1ccc(OC)cc1)N(C)C(=O)/C=C(\C)OC | CNR1 | β-arrestin recruitment, antagonist |  | IC50 | 11600 nM |
| CC(C)[C@@H](CN1CCc2ccccc2C1)NC(=O)Cc1c[nH]c2ccccc12 | Oprm1 | ligand displacement, radioligand |  | Ki | 1240 nM |
| CC(C)(NC(=O)c1nn(CCCCC#N)c2ccccc12)c1cccc(C(N)=O)c1 | CNR1 | ligand displacement, radioligand | cell membranes | Ki | 460 nM |
| O=c1c2cc(Cl)ccc2[nH]c(=S)n1Cc1cccnc1 | HTR2A | cell-free assay |  | IC50 | 2600 nM |
| CC(C)(NC(=O)c1nn(CCCCCF)c2ccccc12)c1cccc(C(N)=O)c1 | CNR1 | ligand displacement, radioligand | cell membranes | Ki | 68 nM |
| O=c1cc(CSc2ccc(N=Cc3ccc(F)cc3)cc2)occ1O | PPO3 (Agaricus bisporus, UniProt C7FF04) | enzyme activity, inhibitor, absorbance |  | IC50 | 53500 nM |
| CCCCC1CNC2CCc3ccc(OC)cc3C12 (racemic) | Sigma non-opioid intracellular receptor 1 (SIGMAR1, Homo sapiens, UniProt Q99720) | ligand displacement, radioligand |  | Ki | 0.81 nM |
